From ChEMBL document CHEMBL5058577, “EUbOPEN Chemogenomics Library 2 (Multiplex)” (2022)

System: U2OS
Test: Multiplex assay against U2OS
Assay type: toxicity, cell-based
Conditions: human
How it was run: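 With compound added, live cells were imaged on a CQ1 microscope at 37°C and 5% CO2; staining with Hoechst33342, BioTracker Green Microtubule Cytoskeleton Dye, MitoTracker Red and Annexin V Alexa Fluor 680 had been done at seeding. The CellPathfinder machine-learning gating scheme split cells into Hoechst high-intensity objects or normal cells, normal cells into healthy, pyknosed or fragmented nuclei, and pyknosed cells into mitotic or apoptotic. The tubulin, mitochondrial-mass and membrane-permeability phenotypes are per cents of healthy-nucleus cells.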

[1] = 12 h, 1 µM, compound concentration 1 uM, replicate 1
[2] = 12 h, 1 µM, compound concentration 1 uM, replicate 2
[3] = 12 h, 10 µM, compound concentration 10 uM, replicate 1
[4] = 12 h, 10 µM, compound concentration 10 uM, replicate 2
[5] = 24 h, 1 µM, compound concentration 1 uM, replicate 1
[6] = 24 h, 1 µM, compound concentration 1 uM, replicate 2
[7] = 24 h, 10 µM, compound concentration 10 uM, replicate 1
[8] = 24 h, 10 µM, compound concentration 10 uM, replicate 2
[9] = 48 h, 1 µM, compound concentration 1 uM, replicate 1
[10] = 48 h, 1 µM, compound concentration 1 uM, replicate 2
[11] = 48 h, 10 µM, compound concentration 10 uM, replicate 1
[12] = 48 h, 10 µM, compound concentration 10 uM, replicate 2

## Cc1cc(-c2ccc3c(c2)CC[C@H]3N2CC3(CCN(C(=O)Cc4cn5cc(C)sc5n4)CC3)C2)ncn1 [PF-5190457]
[1]
  Population Apoptotic (%): 82%
  Population Fragmented Nuclei (%): 24%
  Population Healthy Nuclei (%): 65%
  Population Hoechst High Intensity Objects (%): 1%
  Population Membrane Permeable-Phenotype (%): 7%
  Population Mitochondria Different-Phenotype (%): 3%
  Population Mitotic Cells (%): 17%
  Population Normal (%): 98%
  Population Pyknosed Nuclei (%): 9%
  Population Tubulin-Different-Phenotype (%): 4%
  Total Cell Count: 239
[2]
  Population Apoptotic (%): 63%
  Population Fragmented Nuclei (%): 21%
  Population Healthy Nuclei (%): 66%
  Population Hoechst High Intensity Objects (%): 0%
  Population Membrane Permeable-Phenotype (%): 4%
  Population Mitotic Cells (%): 36%
  Population Normal (%): 100%
  Population Pyknosed Nuclei (%): 11%
  Population Tubulin-Different-Phenotype (%): 3%
  Total Cell Count: 93
[3]
  Population Apoptotic (%): 61%
  Population Fragmented Nuclei (%): 18%
  Population Healthy Nuclei (%): 66%
  Population Hoechst High Intensity Objects (%): 2%
  Population Membrane Permeable-Phenotype (%): 7%
  Population Mitochondria Different-Phenotype (%): 5%
  Population Mitotic Cells (%): 38%
  Population Normal (%): 97%
  Population Pyknosed Nuclei (%): 14%
  Population Tubulin-Different-Phenotype (%): 5%
  Total Cell Count: 238
[4]
  Population Apoptotic (%): 71%
  Population Fragmented Nuclei (%): 14%
  Population Healthy Nuclei (%): 74%
  Population Hoechst High Intensity Objects (%): 1%
  Population Membrane Permeable-Phenotype (%): 8%
  Population Mitochondria Different-Phenotype (%): 10%
  Population Mitotic Cells (%): 28%
  Population Normal (%): 98%
  Population Pyknosed Nuclei (%): 11%
  Population Tubulin-Different-Phenotype (%): 6%
  Total Cell Count: 126
[5]
  Population Apoptotic (%): 69%
  Population Fragmented Nuclei (%): 25%
  Population Healthy Nuclei (%): 66%
  Population Hoechst High Intensity Objects (%): 1%
  Population Membrane Permeable-Phenotype (%): 8%
  Population Mitochondria Different-Phenotype (%): 3%
  Population Mitotic Cells (%): 30%
  Population Normal (%): 98%
  Population Pyknosed Nuclei (%): 8%
  Population Tubulin-Different-Phenotype (%): 5%
  Total Cell Count: 282
[6]
  Population Apoptotic (%): 33%
  Population Fragmented Nuclei (%): 21%
  Population Healthy Nuclei (%): 76%
  Population Hoechst High Intensity Objects (%): 0%
  Population Membrane Permeable-Phenotype (%): 6%
  Population Mitochondria Different-Phenotype (%): 1%
  Population Mitotic Cells (%): 66%
  Population Normal (%): 99%
  Population Pyknosed Nuclei (%): 2%
  Population Tubulin-Different-Phenotype (%): 2%
  Total Cell Count: 126
[7]
  Population Apoptotic (%): 67%
  Population Fragmented Nuclei (%): 18%
  Population Healthy Nuclei (%): 72%
  Population Hoechst High Intensity Objects (%): 2%
  Population Membrane Permeable-Phenotype (%): 3%
  Population Mitochondria Different-Phenotype (%): 0%
  Population Mitotic Cells (%): 32%
  Population Normal (%): 97%
  Population Pyknosed Nuclei (%): 9%
  Population Tubulin-Different-Phenotype (%): 1%
  Total Cell Count: 295
[8]
  Population Apoptotic (%): 84%
  Population Healthy Nuclei (%): 69%
  Population Hoechst High Intensity Objects (%): 1%
  Population Membrane Permeable-Phenotype (%): 11%
  Population Mitochondria Different-Phenotype (%): 8%
  Population Mitotic Cells (%): 15%
  Population Normal (%): 98%
  Population Pyknosed Nuclei (%): 12%
  Population Tubulin-Different-Phenotype (%): 4%
  Total Cell Count: 154
[9]
  Population Apoptotic (%): 84%
  Population Fragmented Nuclei (%): 20%
  Population Healthy Nuclei (%): 71%
  Population Hoechst High Intensity Objects (%): 0%
  Population Membrane Permeable-Phenotype (%): 7%
  Population Mitochondria Different-Phenotype (%): 4%
  Population Mitotic Cells (%): 15%
  Population Normal (%): 99%
  Population Pyknosed Nuclei (%): 8%
  Population Tubulin-Different-Phenotype (%): 4%
  Total Cell Count: 402
[10]
  Population Apoptotic (%): 66%
  Population Fragmented Nuclei (%): 16%
  Population Healthy Nuclei (%): 78%
  Population Hoechst High Intensity Objects (%): 2%
  Population Membrane Permeable-Phenotype (%): 4%
  Population Mitochondria Different-Phenotype (%): 2%
  Population Mitotic Cells (%): 33%
  Population Normal (%): 97%
  Population Pyknosed Nuclei (%): 5%
  Population Tubulin-Different-Phenotype (%): 2%
  Total Cell Count: 184
[11]
  Population Apoptotic (%): 74%
  Population Fragmented Nuclei (%): 16%
  Population Healthy Nuclei (%): 71%
  Population Hoechst High Intensity Objects (%): 3%
  Population Membrane Permeable-Phenotype (%): 5%
  Population Mitochondria Different-Phenotype (%): 2%
  Population Mitotic Cells (%): 25%
  Population Normal (%): 96%
  Population Pyknosed Nuclei (%): 12%
  Population Tubulin-Different-Phenotype (%): 3%
  Total Cell Count: 389
[12]
  Population Apoptotic (%): 76%
  Population Fragmented Nuclei (%): 18%
  Population Membrane Permeable-Phenotype (%): 11%
  Population Mitochondria Different-Phenotype (%): 6%
  Population Mitotic Cells (%): 23%
  Population Pyknosed Nuclei (%): 10%
  Population Tubulin-Different-Phenotype (%): 4%
  Total Cell Count: 217
